From ChEMBL document CHEMBL4321801, “Anti-prion Butenolides and Diphenylpropanones from the Australian Ascidian Polycarpa procera” (J Nat Prod, 2019)
Activity calls are given as the source filed them. No cut-off for these calls is given here.

Tests used:
[1] = Anti-prion activity against [PSI+] protein in Saccharomyces cerevisiae STRg6 measured after 24 hrs by fluorimetry analysis
Summary of the method: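 Whole-cell yeast assay for curing of the [PSI+] prion, which depends on compound uptake across the cell membrane. EC50 (μM) reported ± SE. Guanabenz was run as the positive control.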

Saccharomyces cerevisiae = assay: Anti-prion activity against [URE3] protein in Saccharomyces cerevisiae SB34 at 100 uM measured after 24 hrs by fluorimetry analysis
Summary of the method: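 Whole-cell yeast assay for curing of the [URE3] prion at a single concentration of 100 μM, scored as yes/no curing. Guanabenz was run as the positive control.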

SMILES | EC50 [1] | Activity (Saccharomyces cerevisiae)
COC1=C(c2cc(Br)c(O)c(Br)c2)[C@H](Cc2ccc(OC)c(Br)c2)OC1=O | 65 µM | Active
COc1c(Br)cc(C[C@H](O)C(=O)c2cc(Br)c(O)c(Br)c2)cc1Br | 33 µM | Active
COc1ccc(C[C@@H]2OC(=O)C(O)=C2c2cc(Br)c(O)c(Br)c2)cc1Br | 23 µM | Active
COc1ccc(C[C@H](O)C(=O)c2cc(Br)c(O)c(Br)c2)cc1Br | 29 µM | Active
COC1=C(c2cc(Br)c(O)c(Br)c2)[C@H](Cc2cc(Br)c(OC)c(Br)c2)OC1=O | 67 µM | Active
N=C(N)N/N=C/c1c(Cl)cccc1Cl [GUANABENZ] | 26 µM | Active
COc1c(Br)cc(C[C@@H]2OC(=O)C(O)=C2c2cc(Br)c(O)c(Br)c2)cc1Br | 34 µM | Active
